Laboratory results as given in ChEMBL document CHEMBL3576847, “Discovery of 1-(3,3-dimethylbutyl)-3-(2-fluoro-4-methyl-5-(7-methyl-2-(methylamino)pyrido[2,3-d]pyrimidin-6-yl)phenyl)urea (LY3009120) as a pan-RAF inhibitor with minimal paradoxical activation and activity against BRAF or RAS mutant tumor cells” (J Med Chem, 2015).
In brackets after ≈: the same amount, converted by molar mass. Activity calls are given as the source filed them. No cut-off for these calls is given here.

Experiments:
[1] = molecular target: T1, Serine/threonine-protein kinase B-raf (Homo sapiens, UniProt P15056, V600E); assay: Inhibition of BRAF V600E mutant in human A375 cells assessed as inhibition of ERK phosphorylation measured after 72 hrs by ELISA assay; assay type: cell-based, A-375
GTPase KRas = GTPase KRas (Homo sapiens, UniProt P01116, G13D); assay: Inhibition of KRAS G13D mutant in human HCT116 cells assessed as inhibition of ERK phosphorylation by ELISA; assay type: cell-based, HCT-116
Summary of the method: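 HCT116 cells (KRAS G13D, BRAF WT; RAF signalling via CRAF) were treated with compound, and the change in cellular phospho-ERK was measured. IC50 was taken as the concentration inhibiting phospho-ERK.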

[2] = molecular target: Dual specificity mitogen-activated protein kinase kinase; MEK1/2 (Homo sapiens, UniProt P36507+Q02750); assay: Inhibition of MEK (unknown origin)
HCT-116 = assay: cells; settings: Homo sapiens, HCT-116, 67 h
[3] = molecular target: Serine/threonine-protein kinase B-raf (Homo sapiens, UniProt P15056); assay: Inhibition of wild type BRAF (unknown origin) assessed as ADP formation measured for 5 hrs by pyruvate kinase/lactate dehydrogenase coupled assay in presence of ATP, MEK1, NADH
A-375 = assay: cells; settings: Homo sapiens, A-375, 72 h
[4] = molecular target: RAF proto-oncogene serine/threonine-protein kinase (Homo sapiens, UniProt P04049); assay: Inhibition of wild type CRAF (unknown origin) assessed as ADP formation measured for 5 hrs by pyruvate kinase/lactate dehydrogenase coupled assay in presence of ATP, MEK1, PEP, NADH
[5] = molecular target: T1, Serine/threonine-protein kinase B-raf; assay: Inhibition of recombinant BRAF V600E mutant (unknown origin) assessed as ADP formation measured for 5 hrs by pyruvate kinase/lactate dehydrogenase coupled assay in presence of ATP, MEK1, NADH
[6] = molecular target: Serine/threonine-protein kinase A-Raf (Homo sapiens, UniProt P10398); assay: Competitive binding affinity to ARAF in human A375 cells after 15 mins in presence of ATP analogue; assay type: cell-based, A-375
[7] = molecular target: Vascular endothelial growth factor receptor 2 (Homo sapiens, UniProt P35968); assay: Inhibition of KDR (unknown origin)
[8] = Paradoxical activation of RAS/RAF/MEK signaling pathway in human HCT116 cells expressing wild type BRAF assessed as ERK phosphorylation at 0.34 to 20000 nM; assay type: cell-based; settings: HCT-116
[9] = Oral bioavailability in rat administered as suspension; assay type: ADME, organism-based; settings: in vivo
[10] = Clearance in iv dosed rat administered as suspension; assay type: ADME, organism-based; settings: in vivo
[11] = Clearance in po dosed dog administered as suspension; assay type: ADME, organism-based, Canis lupus familiaris; settings: in vivo
[12] = Solubility of the compound in simulated fed intestinal fluid; assay type: ADME
[13] = Oral bioavailability in dog administered as suspension; assay type: ADME, organism-based, Canis lupus familiaris; settings: in vivo
[14] = Solubility of the compound in simulated fasted intestinal fluid; assay type: ADME
[15] = Clearance in po dosed rat administered as suspension; assay type: ADME, organism-based; settings: in vivo

T1 sequence (P15056 2-766 V600E limits assumed): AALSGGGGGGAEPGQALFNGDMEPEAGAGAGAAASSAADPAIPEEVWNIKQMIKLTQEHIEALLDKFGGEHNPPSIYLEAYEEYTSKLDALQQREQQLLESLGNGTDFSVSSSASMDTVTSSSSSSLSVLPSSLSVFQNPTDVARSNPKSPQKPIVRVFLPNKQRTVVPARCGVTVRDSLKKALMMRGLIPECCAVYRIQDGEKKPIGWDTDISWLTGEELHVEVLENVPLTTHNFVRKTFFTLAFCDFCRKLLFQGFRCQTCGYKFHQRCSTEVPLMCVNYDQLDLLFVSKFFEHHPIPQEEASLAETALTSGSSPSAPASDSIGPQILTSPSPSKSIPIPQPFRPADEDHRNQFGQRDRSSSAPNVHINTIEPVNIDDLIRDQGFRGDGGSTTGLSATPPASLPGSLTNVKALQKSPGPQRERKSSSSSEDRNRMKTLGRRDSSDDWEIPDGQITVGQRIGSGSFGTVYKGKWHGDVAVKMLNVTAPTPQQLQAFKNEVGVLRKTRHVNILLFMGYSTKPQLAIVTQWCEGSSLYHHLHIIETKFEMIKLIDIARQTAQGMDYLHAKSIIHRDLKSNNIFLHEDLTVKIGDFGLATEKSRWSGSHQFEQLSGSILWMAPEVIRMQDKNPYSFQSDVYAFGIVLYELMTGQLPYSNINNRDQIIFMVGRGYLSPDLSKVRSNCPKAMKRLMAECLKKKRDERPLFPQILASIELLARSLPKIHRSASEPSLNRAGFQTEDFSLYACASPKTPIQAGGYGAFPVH
Sequence of Serine/threonine-protein kinase B-raf (Homo sapiens, UniProt P15056) (P15056 whole entry): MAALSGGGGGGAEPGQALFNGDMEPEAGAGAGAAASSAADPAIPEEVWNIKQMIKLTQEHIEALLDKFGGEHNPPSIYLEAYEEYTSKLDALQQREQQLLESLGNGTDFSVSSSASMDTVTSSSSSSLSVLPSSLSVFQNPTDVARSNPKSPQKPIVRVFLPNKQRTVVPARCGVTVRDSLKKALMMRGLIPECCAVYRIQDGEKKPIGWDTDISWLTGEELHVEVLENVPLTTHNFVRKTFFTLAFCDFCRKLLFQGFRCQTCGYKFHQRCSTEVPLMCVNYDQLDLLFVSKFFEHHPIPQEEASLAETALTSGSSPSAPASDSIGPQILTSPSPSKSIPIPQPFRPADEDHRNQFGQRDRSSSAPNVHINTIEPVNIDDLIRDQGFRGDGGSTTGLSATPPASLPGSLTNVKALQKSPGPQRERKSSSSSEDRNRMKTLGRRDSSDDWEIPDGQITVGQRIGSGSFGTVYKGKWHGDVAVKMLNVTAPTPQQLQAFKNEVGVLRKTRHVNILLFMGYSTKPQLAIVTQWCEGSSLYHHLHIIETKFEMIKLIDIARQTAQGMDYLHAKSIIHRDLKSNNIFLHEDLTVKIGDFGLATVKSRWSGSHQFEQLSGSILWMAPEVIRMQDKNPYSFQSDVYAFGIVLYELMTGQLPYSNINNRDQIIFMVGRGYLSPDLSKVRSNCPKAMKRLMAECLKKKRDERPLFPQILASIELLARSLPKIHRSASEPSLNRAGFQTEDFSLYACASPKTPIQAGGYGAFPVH
Sequence of Vascular endothelial growth factor receptor 2 (P35968 whole entry): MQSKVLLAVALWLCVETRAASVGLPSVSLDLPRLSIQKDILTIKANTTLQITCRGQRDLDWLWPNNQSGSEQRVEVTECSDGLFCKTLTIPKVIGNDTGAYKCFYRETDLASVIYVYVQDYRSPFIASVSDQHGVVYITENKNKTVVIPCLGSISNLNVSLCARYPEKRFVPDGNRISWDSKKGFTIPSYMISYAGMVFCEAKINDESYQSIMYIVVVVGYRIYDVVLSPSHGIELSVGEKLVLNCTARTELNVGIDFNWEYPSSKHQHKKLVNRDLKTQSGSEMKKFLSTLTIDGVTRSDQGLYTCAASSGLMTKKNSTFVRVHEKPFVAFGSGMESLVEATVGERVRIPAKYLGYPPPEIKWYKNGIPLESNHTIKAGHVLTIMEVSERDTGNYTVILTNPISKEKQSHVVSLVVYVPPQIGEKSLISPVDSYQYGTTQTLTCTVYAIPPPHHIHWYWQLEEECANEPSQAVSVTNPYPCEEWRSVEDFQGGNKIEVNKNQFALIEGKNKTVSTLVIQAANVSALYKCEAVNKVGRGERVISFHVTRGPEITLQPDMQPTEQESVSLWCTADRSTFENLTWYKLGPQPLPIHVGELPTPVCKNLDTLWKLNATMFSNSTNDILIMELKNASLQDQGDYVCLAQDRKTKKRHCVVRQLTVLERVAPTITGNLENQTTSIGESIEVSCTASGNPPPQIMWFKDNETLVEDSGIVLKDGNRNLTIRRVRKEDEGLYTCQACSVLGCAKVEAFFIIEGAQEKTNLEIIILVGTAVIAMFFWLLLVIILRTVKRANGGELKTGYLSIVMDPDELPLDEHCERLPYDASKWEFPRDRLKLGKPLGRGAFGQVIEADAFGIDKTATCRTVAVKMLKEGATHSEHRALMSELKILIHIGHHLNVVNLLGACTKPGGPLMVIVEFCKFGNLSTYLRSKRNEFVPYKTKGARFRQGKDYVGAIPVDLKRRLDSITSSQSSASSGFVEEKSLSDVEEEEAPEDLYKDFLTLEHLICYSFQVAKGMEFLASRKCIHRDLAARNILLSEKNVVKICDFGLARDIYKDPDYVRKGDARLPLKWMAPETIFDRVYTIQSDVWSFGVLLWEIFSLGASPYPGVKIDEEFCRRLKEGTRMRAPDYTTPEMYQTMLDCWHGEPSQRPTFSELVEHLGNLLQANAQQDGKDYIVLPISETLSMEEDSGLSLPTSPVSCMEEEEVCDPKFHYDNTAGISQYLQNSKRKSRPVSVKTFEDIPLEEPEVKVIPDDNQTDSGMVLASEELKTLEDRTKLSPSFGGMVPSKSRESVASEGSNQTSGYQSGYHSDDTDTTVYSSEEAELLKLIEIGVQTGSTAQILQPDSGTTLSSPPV
Sequence of GTPase KRas (P01116 whole entry G13D): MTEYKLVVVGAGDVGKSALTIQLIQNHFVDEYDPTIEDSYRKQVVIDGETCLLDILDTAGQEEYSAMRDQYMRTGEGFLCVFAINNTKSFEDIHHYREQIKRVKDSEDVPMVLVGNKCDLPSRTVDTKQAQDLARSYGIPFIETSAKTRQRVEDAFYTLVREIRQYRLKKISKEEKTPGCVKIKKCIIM
Sequence of RAF proto-oncogene serine/threonine-protein kinase (P04049 whole entry): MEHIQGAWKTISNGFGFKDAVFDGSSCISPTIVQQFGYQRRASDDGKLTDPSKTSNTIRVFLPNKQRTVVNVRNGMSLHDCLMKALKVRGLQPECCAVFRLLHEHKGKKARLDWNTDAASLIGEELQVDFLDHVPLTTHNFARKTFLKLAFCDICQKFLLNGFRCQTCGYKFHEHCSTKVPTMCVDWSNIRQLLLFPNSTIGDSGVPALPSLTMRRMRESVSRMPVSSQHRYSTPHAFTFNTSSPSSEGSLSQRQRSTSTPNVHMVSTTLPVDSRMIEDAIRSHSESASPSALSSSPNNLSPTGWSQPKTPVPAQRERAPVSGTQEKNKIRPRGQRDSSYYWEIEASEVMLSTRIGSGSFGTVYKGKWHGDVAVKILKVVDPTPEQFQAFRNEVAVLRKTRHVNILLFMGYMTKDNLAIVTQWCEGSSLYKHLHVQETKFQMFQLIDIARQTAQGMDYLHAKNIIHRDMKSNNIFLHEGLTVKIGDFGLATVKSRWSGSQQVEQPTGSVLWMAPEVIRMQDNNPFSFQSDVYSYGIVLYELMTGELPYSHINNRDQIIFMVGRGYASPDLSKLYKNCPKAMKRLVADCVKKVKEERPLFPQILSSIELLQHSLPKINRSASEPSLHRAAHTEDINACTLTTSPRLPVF
Sequence of Serine/threonine-protein kinase A-Raf (P10398 whole entry): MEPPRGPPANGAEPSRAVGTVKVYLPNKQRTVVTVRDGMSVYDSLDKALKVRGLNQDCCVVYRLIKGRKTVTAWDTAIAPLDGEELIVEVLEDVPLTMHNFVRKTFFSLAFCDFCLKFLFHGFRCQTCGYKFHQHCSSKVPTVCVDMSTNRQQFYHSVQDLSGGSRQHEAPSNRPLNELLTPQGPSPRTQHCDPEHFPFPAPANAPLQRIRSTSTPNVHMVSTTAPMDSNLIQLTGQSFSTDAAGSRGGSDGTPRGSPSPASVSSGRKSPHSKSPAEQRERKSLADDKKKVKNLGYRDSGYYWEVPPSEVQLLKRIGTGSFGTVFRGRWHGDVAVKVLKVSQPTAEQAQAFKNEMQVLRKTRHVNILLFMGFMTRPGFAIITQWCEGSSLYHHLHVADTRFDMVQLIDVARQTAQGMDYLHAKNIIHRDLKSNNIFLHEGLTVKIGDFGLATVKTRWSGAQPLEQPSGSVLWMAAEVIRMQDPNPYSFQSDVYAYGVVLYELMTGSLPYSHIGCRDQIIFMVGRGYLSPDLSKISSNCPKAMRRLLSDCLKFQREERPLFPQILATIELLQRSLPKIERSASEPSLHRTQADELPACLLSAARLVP

SMILES	IC50 [1] [nM]	IC50 (GTPase KRas) [nM]	IC50 [2] [nM]	IC50 (HCT-116) [nM]	IC50 [3] [nM]	IC50 (A-375) [nM]	IC50 [4] [nM]	IC50 [5] [nM]	IC50 [6] [nM]	IC50 [7] [nM]	Activity [8]	bioavailability [9] [%]	clearance [10] [mL/min/kg]	CL/F [11] [mL/min/kg]	solubility [12] [µg/mL]	bioavailability [13] [%]	solubility [14] [µg/mL]	CL/F [15] [mL/min/kg]
CNc1cc2nc(C)c(-c3cc(NC(=O)NCCC(C)(C)C)ccc3C)cc2cn1	140	270	> 20000	510	27	35	6.7	4.3	–	–	–	–	–	–	–	–	–	–
CCCS(=O)(=O)Nc1ccc(F)c(C(=O)c2c[nH]c3ncc(-c4ccc(Cl)cc4)cc23)c1F [VEMURAFENIB]	–	16600	1500	> 10000	–	170	–	–	950	360	Active	–	–	–	–	–	–	–
CNc1cc2nc(C)c(-c3cc(NC(=O)NCCC(C)(C)C)c(F)cc3C)cc2cn1	47	120	5900	320	28	11	5.6	18	–	170	–	30	3.36	–	–	–	–	–
CC(C)(C)c1nc(-c2cccc(NS(=O)(=O)c3c(F)cccc3F)c2F)c(-c2ccnc(N)n2)s1 [DABRAFENIB]	–	5880	–	–	–	–	–	–	26	–	–	–	–	–	–	–	–	–
Cc1cc(F)c(NC(=O)NCCC(C)(C)C)cc1-c1cc2cnc(N)nc2nc1C	–	–	–	190	–	33	–	7.9	–	540	–	–	–	–	–	–	–	–
CNc1cc2c(cn1)cc(-c1ccc(F)c(NC(=O)Nc3cc(C(C)(C)C)no3)c1)c(=O)n2[C@H]1CCOC1	6.8	57	2900	32	18	6.1	3.1	1	–	0.46	–	< 10	–	6	2 (≈ 3.84 µM)	< 10	1 (≈ 1.92 µM)	50
